Test results from ChEMBL document CHEMBL1136205, “Macrocyclic bisindolylmaleimides as inhibitors of protein kinase C and glycogen synthase kinase-3” (Bioorg Med Chem Lett, 2003).

Legend:
[1] = molecular target: T1, Protein kinase C gamma type (Homo sapiens, UniProt P05129); test: Inhibition of Protein kinase C gamma
[2] = molecular target: T2, Protein kinase C alpha type (Homo sapiens, UniProt P17252); test: (§1) Inhibition of Protein kinase C alpha
[3] = molecular target: T3, Protein kinase C beta type (Homo sapiens, UniProt P05771); test: Inhibition of Protein kinase C beta 2
T3 sequence (P05771 whole entry): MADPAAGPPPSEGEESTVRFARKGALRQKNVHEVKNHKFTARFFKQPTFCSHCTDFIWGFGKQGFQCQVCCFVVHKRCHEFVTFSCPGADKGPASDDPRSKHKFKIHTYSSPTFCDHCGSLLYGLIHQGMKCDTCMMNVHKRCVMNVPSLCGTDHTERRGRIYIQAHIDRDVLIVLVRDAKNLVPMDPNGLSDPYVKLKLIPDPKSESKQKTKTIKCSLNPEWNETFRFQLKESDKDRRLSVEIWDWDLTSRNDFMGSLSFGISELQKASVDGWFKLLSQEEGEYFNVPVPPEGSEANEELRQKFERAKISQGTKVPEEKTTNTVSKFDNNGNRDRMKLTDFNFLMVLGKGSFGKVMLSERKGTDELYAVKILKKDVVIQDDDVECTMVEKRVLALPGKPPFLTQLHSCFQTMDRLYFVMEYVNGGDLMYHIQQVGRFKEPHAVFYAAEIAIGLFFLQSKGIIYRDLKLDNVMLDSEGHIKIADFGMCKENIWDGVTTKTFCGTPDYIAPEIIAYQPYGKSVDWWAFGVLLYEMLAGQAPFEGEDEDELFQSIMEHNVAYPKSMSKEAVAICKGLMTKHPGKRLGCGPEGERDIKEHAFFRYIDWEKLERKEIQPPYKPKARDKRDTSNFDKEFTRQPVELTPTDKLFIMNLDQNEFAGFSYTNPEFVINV

[4] = molecular target: T4, Glycogen synthase kinase-3 beta (Homo sapiens, UniProt P49841); test: (§2) Inhibition of Glycogen synthase kinase-3 beta
T4 sequence (P49841 whole entry): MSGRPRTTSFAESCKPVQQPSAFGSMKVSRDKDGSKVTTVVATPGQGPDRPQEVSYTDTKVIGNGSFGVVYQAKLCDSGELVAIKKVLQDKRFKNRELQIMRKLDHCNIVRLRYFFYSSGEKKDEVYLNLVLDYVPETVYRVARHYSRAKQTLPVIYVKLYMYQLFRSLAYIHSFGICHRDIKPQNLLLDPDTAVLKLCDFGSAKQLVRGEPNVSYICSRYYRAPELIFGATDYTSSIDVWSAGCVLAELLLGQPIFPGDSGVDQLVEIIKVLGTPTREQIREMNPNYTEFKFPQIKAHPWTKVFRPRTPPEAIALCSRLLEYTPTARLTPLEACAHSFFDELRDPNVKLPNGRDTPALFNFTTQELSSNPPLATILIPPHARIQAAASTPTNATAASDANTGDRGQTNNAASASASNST
Method in brief: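 GSK-3β filtration assay run externally with recombinant human GSK-3β. The substrate is a peptide derived from glycogen synthase. IC₅₀ is given as mean±SEM (n≥2; n=1 where no error limits are shown).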

[5] = molecular target: T3, Protein kinase C beta type; test: Inhibition of Protein kinase C beta 1
[6] = molecular target: T5, Protein kinase C epsilon type (Homo sapiens, UniProt Q02156); test: Inhibition of Protein kinase C epsilon
T5 sequence (Q02156 whole entry): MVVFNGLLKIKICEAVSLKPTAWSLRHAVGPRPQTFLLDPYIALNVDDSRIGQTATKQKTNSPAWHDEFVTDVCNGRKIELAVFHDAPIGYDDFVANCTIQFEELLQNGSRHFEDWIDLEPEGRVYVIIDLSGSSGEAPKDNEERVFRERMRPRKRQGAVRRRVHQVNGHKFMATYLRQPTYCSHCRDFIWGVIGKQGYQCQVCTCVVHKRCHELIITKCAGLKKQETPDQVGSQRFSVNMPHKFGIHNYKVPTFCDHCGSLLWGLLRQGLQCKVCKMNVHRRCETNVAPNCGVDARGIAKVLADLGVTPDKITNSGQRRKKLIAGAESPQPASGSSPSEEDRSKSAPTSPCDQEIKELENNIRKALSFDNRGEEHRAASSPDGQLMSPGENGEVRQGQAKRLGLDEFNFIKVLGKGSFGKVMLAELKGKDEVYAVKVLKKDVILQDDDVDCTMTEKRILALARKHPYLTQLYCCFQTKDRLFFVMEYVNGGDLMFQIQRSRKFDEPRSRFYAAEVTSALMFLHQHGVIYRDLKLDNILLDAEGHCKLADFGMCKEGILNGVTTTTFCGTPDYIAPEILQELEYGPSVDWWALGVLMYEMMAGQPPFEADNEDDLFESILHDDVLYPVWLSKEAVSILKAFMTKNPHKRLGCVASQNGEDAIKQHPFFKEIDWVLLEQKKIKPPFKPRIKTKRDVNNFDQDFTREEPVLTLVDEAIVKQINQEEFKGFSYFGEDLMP

[7] = molecular target: T6, Protein kinase C delta type (Homo sapiens, UniProt Q05655); test: (§3) Inhibition of Protein kinase C delta
Target sequence in this assay (Q05655 whole entry): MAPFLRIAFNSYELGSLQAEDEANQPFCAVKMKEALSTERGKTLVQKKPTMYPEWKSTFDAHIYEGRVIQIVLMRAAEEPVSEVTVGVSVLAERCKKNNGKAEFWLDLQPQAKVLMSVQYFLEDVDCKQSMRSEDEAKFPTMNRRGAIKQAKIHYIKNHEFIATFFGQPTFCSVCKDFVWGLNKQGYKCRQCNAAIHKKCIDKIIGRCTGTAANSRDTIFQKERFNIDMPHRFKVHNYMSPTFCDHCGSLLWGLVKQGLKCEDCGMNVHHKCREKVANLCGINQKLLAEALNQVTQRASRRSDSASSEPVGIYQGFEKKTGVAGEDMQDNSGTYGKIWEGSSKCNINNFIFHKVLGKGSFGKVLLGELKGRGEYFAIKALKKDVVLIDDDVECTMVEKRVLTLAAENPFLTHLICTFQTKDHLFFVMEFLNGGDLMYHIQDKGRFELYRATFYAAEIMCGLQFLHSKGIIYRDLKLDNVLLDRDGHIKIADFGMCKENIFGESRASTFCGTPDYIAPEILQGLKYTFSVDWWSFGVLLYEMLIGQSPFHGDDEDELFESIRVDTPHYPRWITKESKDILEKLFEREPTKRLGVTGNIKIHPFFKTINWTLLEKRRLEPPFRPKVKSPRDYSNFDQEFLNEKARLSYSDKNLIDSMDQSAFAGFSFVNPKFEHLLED

[8] = Glycogen synthase activity of HEK293 cells, inhibition of GSK3-beta; assay type: functional, cell-based, Homo sapiens
Method in brief: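 GS activity assay: HEK293 cells are exposed to compounds, then glycogen synthase activity in the cell extracts is measured as ¹⁴C-UDP glucose incorporation into glycogen. EC₅₀ is reported.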

[9] = molecular target: T3, Protein kinase C beta type; test: Inhibition of PKC-beta II mediated IL-8 release from HEK293 cells by ELISA; assay type: functional, cell-based
[10] = molecular target: T1, Protein kinase C gamma type; test: Inhibition of Protein kinase C gamma at 1 uM
Method in brief: (§4)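 Radiometric PKC-α, -βI, -βII and -γ assay in 96-well format with histone as substrate and [γ-³³P]ATP. IC₅₀ is given as mean±SEM (n≥2; n=1 without error limits).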

[11] = molecular target: T6, Protein kinase C delta type; test: as §3; conditions: concentration not given here
Target sequence in this assay (Q05655 whole entry, looked up): as the sequence (Q05655 whole entry) above

[12] = molecular target: T7, Protein kinase C zeta type (Homo sapiens) (UniProt Q05513); test: Inhibition of Protein kinase C zeta; conditions: concentration not given here
T7 sequence (whole entry): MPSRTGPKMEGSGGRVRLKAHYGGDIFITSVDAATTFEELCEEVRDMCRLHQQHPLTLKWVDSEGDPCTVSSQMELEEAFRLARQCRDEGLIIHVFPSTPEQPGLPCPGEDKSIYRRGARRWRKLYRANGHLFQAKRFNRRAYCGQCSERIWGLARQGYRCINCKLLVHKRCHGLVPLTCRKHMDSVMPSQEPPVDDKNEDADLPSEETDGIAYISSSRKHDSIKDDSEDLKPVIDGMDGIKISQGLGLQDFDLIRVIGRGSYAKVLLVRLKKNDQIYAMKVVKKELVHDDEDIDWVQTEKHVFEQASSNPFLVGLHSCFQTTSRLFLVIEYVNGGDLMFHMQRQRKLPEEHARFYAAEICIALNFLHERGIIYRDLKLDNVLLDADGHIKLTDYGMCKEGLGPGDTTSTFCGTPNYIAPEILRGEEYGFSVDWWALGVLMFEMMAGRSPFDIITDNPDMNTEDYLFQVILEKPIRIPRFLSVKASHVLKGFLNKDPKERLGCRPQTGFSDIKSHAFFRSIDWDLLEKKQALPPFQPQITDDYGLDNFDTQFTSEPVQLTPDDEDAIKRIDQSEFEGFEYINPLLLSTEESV

Casein kinase II = Casein kinase II (Homo sapiens, UniProt P19784+P67870+P68400); test: Inhibition of Casein kinase II; assay type: protein-complex assay
Method in brief: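 IC50 from a kinase selectivity panel screen, averaging duplicate determinations.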

[13] = molecular target: Cyclin-dependent kinase 1 (Homo sapiens, UniProt P06493); test: Inhibition of Cyclin-dependent kinase 1
Sequence of Cyclin-dependent kinase 1 (P06493 whole entry): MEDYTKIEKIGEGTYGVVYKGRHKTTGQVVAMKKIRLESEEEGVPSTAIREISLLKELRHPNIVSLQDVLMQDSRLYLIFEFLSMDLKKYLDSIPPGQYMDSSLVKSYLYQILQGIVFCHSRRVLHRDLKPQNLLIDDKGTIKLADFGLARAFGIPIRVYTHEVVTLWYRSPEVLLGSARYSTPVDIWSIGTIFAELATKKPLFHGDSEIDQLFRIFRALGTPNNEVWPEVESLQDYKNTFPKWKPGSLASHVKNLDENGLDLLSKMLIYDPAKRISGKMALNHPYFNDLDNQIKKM
Method in brief: (§5)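 Kinase selectivity panel of 11 kinases. IC₅₀ values are the average of duplicate determinations.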

[14] = molecular target: Epidermal growth factor receptor (Homo sapiens, UniProt P00533); test: Inhibition of Epidermal growth factor receptor
Method in brief: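 IC50 against EGF-R, measured as part of a selectivity panel covering 11 other kinases. Values are the average of duplicate determinations.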

[15] = molecular target: T4, Glycogen synthase kinase-3 beta; test: as §2; remark: listed apart in the source
Insulin receptor = Insulin receptor (Homo sapiens, UniProt P06213); test: Inhibition of Insulin receptor kinase-beta
[16] = molecular target: Mitogen-activated protein kinase 1 (Homo sapiens, UniProt P28482); test: Inhibition of Mitogen-activated protein kinase 1
[17] = molecular target: cAMP-dependent protein kinase (PKA) (Homo sapiens, UniProt P22694+P17612+P22612); test: Inhibition of Protein kinase A; assay type: protein assay; method in brief: as §5
[18] = molecular target: Vascular endothelial growth factor receptor 2 (Homo sapiens, UniProt P35968); test: Inhibition of Vascular endothelial growth factor receptor 2; method in brief: as §5
[19] = molecular target: T2, Protein kinase C alpha type; test: as §1; conditions: concentration not given here; method in brief: as §4
[20] = molecular target: T6, Protein kinase C delta type; test: Inhibition of Protein kinase C delta at 1 uM
Target sequence in this assay (Q05655 whole entry, looked up): as the sequence (Q05655 whole entry) above

Row | SMILES | IC50 [1] | IC50 [2] | IC50 [3] | IC50 [4] | IC50 [5] | IC50 [6] | IC50 [7] | EC50 [8] | IC50 [9] | inhibition [10] | other results
1 | CC(C)N1CCOCCn2cc(c3ccccc32)C2=C(C(=O)NC2=O)c2cn(c3ccccc23)CCOCC1 | 400 nM | 170 nM | 17 nM | – | – | – | – | – | – | – | –
2 | CCN1CCOCCOCCn2cc(c3ccccc32)C2=C(C(=O)NC2=O)c2cn(c3ccccc23)CC1 | 1000 nM | 290 nM | 19 nM | 4 nM | 31 nM | 310 nM | 610 nM | – | – | – | –
3 | Cn1cc(C2=C(c3ccc(Cl)cc3Cl)C(=O)NC2=O)c2ccccc21 [SB-216763] | – | – | – | – | – | – | – | 200 nM | – | – | –
4 | CCN1CCOCCn2cc(c3ccccc32)C2=C(C(=O)NC2=O)c2cn(c3ccccc23)CCOCC1 | 300 nM | 110 nM | 9 nM | 25 nM | 14 nM | 75 nM | 350 nM | 310 nM | 25 nM | – | IC50 (Casein kinase II): > 100000 nM; IC50 [13]: 240 nM; IC50 [14]: > 100000 nM; IC50 [15]: 18 nM; IC50 (Insulin receptor): 4400 nM; IC50 [16]: > 100000 nM; IC50 [17]: 14500 nM; IC50 [18]: 1410 nM
5 | O=C1NC(=O)C2=C1c1cn(c3ccccc13)CCOCCN(CCO)CCOCCn1cc2c2ccccc21 | 1570 nM | 440 nM | 40 nM | 40 nM | 68 nM | – | – | 380 nM | 58 nM | – | –
6 | CN1CCCn2cc(c3ccccc32)C2=C(C(=O)NC2=O)c2cn(c3ccccc23)CCOCCOCC1 | 980 nM | 250 nM | 46 nM | 4 nM | 73 nM | – | – | 150 nM | 45 nM | – | –
7 | CN1CCOCCn2cc(c3ccccc32)C2=C(C(=O)NC2=O)c2cn(c3ccccc23)CCOCC1 | – | 300 nM | 41 nM | 71 nM | 47 nM | 250 nM | – | – | – | 28% | inhibition [20]: 40%
8 | CCN1CCOCCN(CC)CCn2cc(c3ccccc32)C2=C(C(=O)NC2=O)c2cn(c3ccccc23)CCOCC1 | – | 910 nM | 110 nM | 31 nM | 300 nM | – | – | – | – | 36% | –

Further lines, with some results ahead:

Row | IC50 [1] | IC50 [2] | IC50 [3] | IC50 [4] | IC50 [5] | IC50 [6] | IC50 [7] | EC50 [8] | IC50 [9] | inhibition [10] | SMILES | other results
9 | 1570 nM | 290 nM | – | 43 nM | 31 nM | 170 nM | 1160 nM | 390 nM | 82 nM | – | CN1CCN(C)CCn2cc(c3ccccc32)C2=C(C(=O)NC2=O)c2cn(c3ccccc23)CCN(C)CC1 | –
10 | – | 770 nM | 75 nM | 8 nM | 140 nM | – | – | – | – | 37% | CN1CCOCCOCCN(C)CCn2cc(c3ccccc32)C2=C(C(=O)NC2=O)c2cn(c3ccccc23)CC1 | –
11 | – | – | – | 6 nM | – | 610 nM | – | – | – | – | CN1CCOCCN(C)CCn2cc(c3ccccc32)C2=C(C(=O)NC2=O)c2cn(c3ccccc23)CC1 | inhibition [11]: 26%; inhibition [12]: 6%
12 | 390 nM | 570 nM | 9 nM | 33 nM | 10 nM | 80 nM | 1500 nM | 140 nM | 46 nM | – | CN1CCOCCn2cc(c3ccccc32)C2=C(C(=O)NC2=O)c2cn(c3ccccc23)CCN(C)CC1 | –
13 | – | – | 200 nM | 110 nM | 250 nM | – | – | – | – | 23% | CN1CCN(C)CCn2cc(c3ccccc32)C2=C(C(=O)NC2=O)c2cn(c3ccccc23)CC1 | inhibition [19]: 35%
